Among the data in ChEMBL document CHEMBL4513216, “Probing the Open Global Health Chemical Diversity Library for Multistage-Active Starting Points for Next-Generation Antimalarials” (ACS Infect Dis, 2020) are cytotoxicity values, retold here.

SMILES strings stand for the structures.

The nature of the data set: Toxicity liver stage against HepG2, at 10uM. The format is cell-based. On the set-up: test concentration 10 uM, cell line HepG2-A16-CD81EGFP. The following applies: human, HepG2-A16-CD81EGFP cells; read-out: INHIBITION
The essentials: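 Uninfected HepG2-A16-CD81EGFP cells, 3 × 10^3 per well, 1536-well, plated on prespotted compound at 10 μM final, parasite-free screening media added to match infected plates; puromycin 10 μM positive, DMSO 0.5% negative; run in parallel with 48 h PbLuc assay at 37 °C, 5% CO2; viability by CellTiter-Glo luminescence, normalized to controls.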
Take `CCN(Cc1ccc(F)c(F)c1)Cc1nc2c(cnn2C)c(=O)[nH]1`: the cytotoxicity at 10 µM was -4.18%. Next, `CCN(Cc1nc(COC)no1)C(=O)CCNC(=O)c1ccccc1F`: -4.17%; `CCn1c(C2CCCN(Cc3ccc(OC)c(C)c3C)C2)nn(C)c1=O` (centres undefined): 5.52%; `O=C([C@H]1CCS(=O)(=O)[C@@H]2CN(CCc3ccccc3)C[C@H]12)N1CCCC1`: 0.688%. For the compound `Cc1nc(CN(C)C2CCN(CCn3cc(C#N)cn3)C2)no1` (centres undefined), the cytotoxicity at 10 µM was -3.82%. Consider `Cc1cccc(S(=O)(=O)N2CSCC2C(=O)NCC2CC2)c1` (centres undefined), for which the cytotoxicity at 10 µM was -6.14%. For `COc1cc(N2CCC3(CC2)C(c2ccncc2)CC(=O)N3C)ncn1` (centres undefined) the value was -107%; for `Cc1n[nH]c(C)c1NC(=O)c1cccc(OCC(F)(F)F)n1`, -6.83%.

Take `COc1c(C)cnc(CSc2nnc(NC3CC3)s2)c1C`: the cytotoxicity at 10 µM was 10.9%. For `Cc1ccc(NC(=O)NCCc2cnn(C)c2)c(N(C)C)n1` the value was 13.4%; for `CC(C)c1nn(C)c(N(C)C)c1CNCc1cccc(CN(C)C)c1`, -4.22%. For `CC(=O)NC1CCCN(Cc2csc(-c3ncccn3)n2)C1` (centres undefined) the value was -13.1%; for `Cc1cnn(C2CN(C(C)c3nc(-c4ccccc4)no3)C2)c1` (centres undefined), -2.21%; for `CCS(=O)(=O)N1C[C@@H]2CN(Cc3cccs3)CCO[C@@H]2C1`, -138%. As for `Cc1nc(C2(NCc3cccc(F)c3F)CCCCC2)no1`, the cytotoxicity at 10 µM stood at 0.749%.

Turning to `CC(C)N(CCO)C(=O)c1cc(COc2ccc3c(c2)CCCC3)on1`, the cytotoxicity at 10 µM is -135%. Regarding `CC1(NC(=O)Cc2cccs2)CCS(=O)(=O)C1` (centres undefined), the cytotoxicity at 10 µM came to 8.39%. For `CCC[C@@H]1CN(C(=O)c2cnc3ccccc3c2)C[C@H]1NS(C)(=O)=O` the value was -11.1%; for `CCS(=O)(=O)N1CC[C@H]2OCC[C@@]2(c2nnc(C)o2)C1`, 7.95%; for `O=C([C@H]1CCCO1)N1CCOC2(CCCN(c3ncccc3F)C2)C1` (some centres undefined), 1.73%. For the compound `O=C(O)C1(Oc2ccc(Cl)cc2)CCN(C2CCOCC2)CC1`, the cytotoxicity at 10 µM stood at 3.05%.

Regarding `CCn1c(C2CCNCC2)nn(CCn2cncn2)c1=O`, the cytotoxicity at 10 µM was -6.26%.

With `CNc1ccnc(N2C[C@@H](C)[C@](O)(C3CCC3)C2)n1`, the cytotoxicity at 10 µM is -10.1%. Regarding `CC(=O)c1c(F)cccc1N1CCC(C(N)=O)CC1`, the cytotoxicity at 10 µM amounted to 6.75%.

With `COc1c(C)cnc(CN2CCCCC2Cn2nc(C)nc2C)c1C` (centres undefined), the cytotoxicity at 10 µM is -0.627%. For `Cc1cccnc1CNC(=O)NC(C)Cc1c(C)nn(C)c1C` (centres undefined) the value was 3.92%; for `CN1CCN(c2ccc(Br)cc2NC(=O)c2ccco2)CC1`, -6.09%. Next, `O=C(N1CCOCC1)N1CCc2ncnc(Oc3cccnc3)c2CC1`: -0.82%; `Cn1ccnc1-c1cccc(NC(=O)NCCCN2CCOCC2)c1`: -5.01%.

For `O=C(CCc1cc2n(n1)CCCN(C(=O)c1ccncc1)C2)NC1CC1`, the cytotoxicity at 10 µM was determined as 12.2%.

With `COc1ccc(C(=O)N(CCO)Cc2ccccc2)c(OC)n1`, the cytotoxicity at 10 µM came out at 3.33%. On to `O=S1(=O)C[C@@H]2[C@H](C1)N(Cc1nc3ccccc3[nH]1)CCN2CC1CC1`, for which the cytotoxicity at 10 µM was -133%. In the case of `Cc1cccc(N2CCN(C(=O)CCCC(=O)N(C)C)C(C)C2)n1` (centres undefined), the cytotoxicity at 10 µM is 14.6%. As to `CCOc1cc(-c2cc(=O)n3c(n2)CCCCC3)ccc1O`, the cytotoxicity at 10 µM is 1.32%. Next, `CC(C)c1ncc(CN2C[C@@H](CN3CCC(O)CC3)[C@@H](CO)C2)cn1`: -7.79%.

In the case of `CS(=O)(=O)N1Cc2ccccc2CC2(CCN(Cc3ccccc3)C2)C1` (centres undefined), the cytotoxicity at 10 µM came out at 7.38%. Next, `NC(=O)CCCNC(=O)Cc1csc(Cc2ccccn2)n1`: -4.56%; `CC1CCN(S(=O)(=O)N2CCCN(CC3CCCO3)CC2)CC1` (centres undefined): -5.15%. For `CN1CCC2(CC1)CN(C(=O)c1cccnc1)c1ccc(Cl)cc12` the value was -109%; for `CN(C)S(=O)(=O)N1CCCC1CC(=O)c1cccs1` (centres undefined), -9.44%; for `CC(=O)c1ccc(C(=O)N2C[C@H]3CC[C@@H](C2)N(Cc2ccccc2)C3)s1`, -13.3%. Next, `c1cc(CN2CCC(c3ccnc4nccn34)C2)ccn1` (centres undefined): 1.58%; `Cc1nc(N2Cc3cnn(Cc4ccc(F)cc4)c3C2)no1`: -3.05%. As for `COc1cccc(S(=O)(=O)CCNC(C)Cn2cccn2)c1` (centres undefined), the cytotoxicity at 10 µM is -3.34%. For `CC(CO)N(C)C(=O)c1cn(-c2ccc(Br)cc2)cn1` (centres undefined) the value was -2.87%; for `CCNc1ccnc(NC2CCN(CC(N)=O)CC2)n1`, -15.7%; for `CNC(=O)c1cc2c(nc1N(C)C)CCN(c1ncccn1)CC2`, -119%. For `OCCOCc1n[nH]c2c1CN(Cc1ccccn1)C2` the value was -112%; for `O=C1CN(C(=O)OCc2ccccc2)CC(O)CN1Cc1ccco1` (centres undefined), -9.92%. For `O=C(NCc1cccnc1)[C@@H]1CC[C@@H]2[C@@H](CCN2c2ncccn2)O1` the value was -68%; for `Cn1c(C(=O)NC2CC2)nc2c1CCN(c1ncccn1)C2`, -4.75%; for `Cc1ccccc1CN1C[C@@H]2COC[C@]2(CNC(=O)C2CCC2)C1`, -110%. With `CN(Cc1ccco1)C(=O)Nc1ccc(=O)n(C)c1`, the cytotoxicity at 10 µM was -43.1%. Take `O=C(NCC1CCOC1)c1ccc(-c2ccccc2)[nH]c1=O` (centres undefined): the cytotoxicity at 10 µM was -18.3%. For `CNC(=O)C1CCCN(C(=O)C2CCC2)C1` (centres undefined) the value was -4.47%; for `CN(C)Cc1nnc2n1CCN(c1cnccn1)CC2`, -10.8%. For `CN1CCCn2c(nc(CNS(=O)(=O)C3CC3)cc2=O)C1` the value was 5.92%; for `CC1(C)CN(CC(F)(F)F)CCN1CC(=O)N1CCCCC1`, 13.2%; for `COc1c(CNCC(c2cccc(F)c2)N(C)C)c(C(C)C)nn1C` (centres undefined), -3.27%.

In the case of `Cc1ccc2cccc(C(=O)N3CCN(c4cccnn4)CC3)c2n1`, the cytotoxicity at 10 µM was determined as 1.91%. Next, `N#Cc1ccccc1OCCN1CCCC(c2noc(C3CC3)n2)C1` (centres undefined): 5.87%; `CCCS(=O)(=O)N1CCN(c2cc(-n3nc(C)cc3C)nc(C)n2)CC1`: -13.7%. Consider `CO[C@@H]1CCN(C(=O)Cc2cccc(F)c2)[C@H]1Cc1cccnc1`, for which the cytotoxicity at 10 µM was -4.89%.

In the case of `COc1ccc(S(=O)(=O)N2CCC(Cn3ccnc3)CC2)cc1`, the cytotoxicity at 10 µM was -0.178%. Next, `CNC(=O)COc1ccc(CNCc2c(C)nn(C)c2N(C)C)cc1`: -5.92%; `COCCN(C(=O)c1ccc(OC)cc1)c1ccc(C#N)cc1`: 7.81%; `CN(C)CC(=O)N1CCC2(CC1)COc1ccccc1S(=O)(=O)N(C)C2`: 0.0039%. For the compound `CCNc1cc2c(nn1)CCN(C(=O)C1COc3ccccc3C1)C2` (centres undefined), the cytotoxicity at 10 µM is -4.83%. In the case of `CC(=O)N1CCC(C(=O)NCc2cc[nH]n2)(c2ccccc2)CC1`, the cytotoxicity at 10 µM was -0.037%.

As to `Cc1cc(C(=O)N2CCOC(c3nc(C(C)C)n[nH]3)C2)c(C)s1` (centres undefined), the cytotoxicity at 10 µM was -5.72%. For `CC1(C)CN(C(=O)c2cc(F)cc3[nH]cnc23)CCS1` the value was -7.36%; for `CCN(Cc1ccncc1)C(=O)C(C)n1ccnc1C(C)C` (centres undefined), 2.79%; for `CCOCCN1CCN(CC(=O)N2CCC2)CC1CC` (centres undefined), -2.15%. Regarding `O=C(Cc1ccc2c(c1)OCCO2)N1CCCC(n2cccn2)C1` (centres undefined), the cytotoxicity at 10 µM amounted to 7%. For `CCO[C@H]1CN(CC2CCOCC2)[C@@H]2CCCO[C@H]12` the value was -109%; for `CCN(CC)C(=O)CN(C)C(=O)c1ccc(-c2ccsc2)nc1C`, 18.1%; for `O=C(CCOCC(F)(F)F)NS(=O)(=O)c1cccnc1`, 0.946%. For `CC(C)COCCCNC(=O)NC(C)c1ccc(-n2cncn2)cc1` (centres undefined) the value was 2.42%; for `CN1CCC/C1=N\S(=O)(=O)c1ccc(NC(=O)c2ccc(F)cc2)cc1`, -4.84%.

`Cn1cc(CC(=O)N2CCOC(c3nc(C(C)(C)C)n[nH]3)C2)cn1` (centres undefined): the cytotoxicity at 10 µM came to 2.4%. For `Cc1cnc(N2C[C@@H]3[C@@H](C(=O)NC(C)C)CCS(=O)(=O)[C@@H]3C2)nc1` the value was -130%; for `CC1CCCN(C(=O)Nc2ccc(F)c(C(N)=O)c2)C1` (centres undefined), -7.48%; for `Cc1ccccc1C(=O)N1Cc2c(Cn3ccnc3)nn(C)c2C1`, -72.1%. Consider `Cc1c(-c2ccccc2)ncn1CC(c1cccnc1)N1CCOCC1` (centres undefined), for which the cytotoxicity at 10 µM is 2.11%.

Consider `CC(C)CN1C(=O)C2(CCN(Cc3ccsc3)C2)c2ccccc21` (centres undefined), for which the cytotoxicity at 10 µM is 15.7%. For `COc1cc(N2C[C@@H]3COC[C@@H](Cc4nnc(C)o4)[C@@H]3C2)ncn1` the value was -112%.

Consider `CC(=O)NCCNC(=O)CCn1c(C)cc2ccccc21`, for which the cytotoxicity at 10 µM worked out at 6.26%.

In the case of `Cc1ccc(CCC(=O)N2CCCC(n3cncn3)C2)c(C)c1` (centres undefined), the cytotoxicity at 10 µM came out at 1.8%. In the case of `CC(C)CN1CCC(NC(C)c2ccccc2-n2cccn2)CC1` (centres undefined), the cytotoxicity at 10 µM came to 1.06%. Consider `CS(=O)(=O)NC[C@]12COC[C@H]1CN(C(=O)C1CCCCC1)C2`, for which the cytotoxicity at 10 µM was found to be 3.34%. Take `CC(NC(=O)Cn1cc(C(N)=O)c(-c2ccccc2)n1)C1CC1` (centres undefined): the cytotoxicity at 10 µM was -7.9%. Next, `CNC(=O)C1=NOC2(CCN(Cc3nccs3)C2)C1` (centres undefined): -73.4%; `CN(C)C(=O)N1CCO[C@@H]2CC(COCc3cccnc3)C[C@H]21` (some centres undefined): 8.61%.

Consider `CC(C)OCCCNC(=O)C1CCC(=O)N(C2CCCC2)C1` (centres undefined), for which the cytotoxicity at 10 µM was -5.92%.
